Assay results as given in ChEMBL document CHEMBL2429728, “Novel Macrocyclic Amidinoureas: Potent Non-Azole Antifungals Active against Wild-Type and Resistant Candida Species” (2013).
Values after ≈ are worked out from the molar mass of the structure shown.

How the values were obtained:
Format in all cases: functional
Nakaseomyces glabratus [1] = assay: Antifungal activity against fluconazole-resistant Candida glabrata DSY2254 increase expressing of CgCDR1 and CgCDR2 genes after 24 hrs by visually and spectrophotometric analysis; conditions: DSY2254, 24 h
Summary of the method: (§1)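 Endpoint is MIC90, in μg/mL, read at 24 h by both visual inspection and spectrophotometry.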

[2] = tested on: Meyerozyma guilliermondii; assay: Antifungal activity against wild type Candida guilliermondii after 24 hrs by visually and spectrophotometric analysis
Candida albicans [3] = assay: Antifungal activity against fluconazole-resistant Candida albicans DSY735 expressing high level of CDR1 and CDR2 genes after 24 hrs by visually and spectrophotometric analysis; conditions: DSY735, 24 h; summary of the method: as §1
Candida albicans [4] = assay: Antifungal activity against fluconazole-resistant Candida albicans DSY348 harboring ERG11 gene mutant and increase expressing of CDR1 and CDR2 genes after 24 hrs by visually and spectrophotometric analysis; conditions: DSY348, 24 h; summary of the method: as §1
Candida albicans [5] = assay: Antifungal activity against fluconazole-resistant Candida albicans DSY289 harboring ERG11 gene mutant and increase expressing of CDR1 and CDR2 genes after 24 hrs by visually and spectrophotometric analysis; conditions: DSY289, 24 h; summary of the method: as §1
Candida parapsilosis = assay: Antifungal activity against wild type Candida parapsilosis ATCC 34136 after 24 hrs by visually and spectrophotometric analysis; conditions: Lodderomyces parapsilosis, ATCC 34136, 24 h
Candida albicans [6] = assay: Antifungal activity against fluconazole-resistant Candida albicans DSY284 harboring ERG11 gene mutant and increase expressing of CDR1 and CDR2 genes after 24 hrs by visually and spectrophotometric analysis; conditions: DSY284, 24 h; summary of the method: as §1
Candida albicans [7] = assay: Antifungal activity against fluconazole-resistant Candida albicans DSY775 harboring ERG11 gene mutant and increase expressing of CDR1 and CDR2 genes after 24 hrs by visually and spectrophotometric analysis; conditions: DSY775, 24 h; summary of the method: as §1
Clavispora lusitaniae [8] = assay: Antifungal activity against Candida lusitaniae ATCC 200950 after 24 hrs by visually and spectrophotometric analysis; conditions: ATCC 200950, 24 h
Summary of the method: (§2)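 Read-out is MIC90 in μg/mL, scored at 24 h both by eye and spectrophotometrically. The panel is Candida isolates that earlier reports describe as amphotericin B-resistant, with amphotericin B run alongside as the reference drug.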

Pichia kudriavzevii = assay: Antifungal activity against wild type Candida krusei ATCC 14243 after 24 hrs by visually and spectrophotometric analysis; conditions: ATCC 14243, 24 h
Candida albicans [9] = assay: Antifungal activity against Candida albicans ATCC 200955 after 24 hrs by visually and spectrophotometric analysis; conditions: ATCC 200955, 24 h; summary of the method: as §1
Nakaseomyces glabratus [10] = assay: Antifungal activity against fluconazole-resistant Candida glabrata DSY756 increase expressing of CgCDR1, CgCDR2, and CgSNQ2 genes after 24 hrs by visually and spectrophotometric analysis; conditions: DSY756, 24 h; summary of the method: as §1
Nakaseomyces glabratus [11] = assay: Antifungal activity against fluconazole-resistant Candida glabrata DSY2271 increase expressing of CgCDR2 genes after 24 hrs by visually and spectrophotometric analysis; conditions: DSY2271, 24 h; summary of the method: as §1
Candida albicans [12] = assay: Antifungal activity against wild type Candida albicans ATCC 60193 after 24 hrs by visually and spectrophotometric analysis; conditions: ATCC 60193, 24 h
Clavispora lusitaniae [13] = assay: Antifungal activity against Candida lusitaniae ATCC 200953 after 24 hrs by visually and spectrophotometric analysis; summary of the method: as §2
Candida albicans [14] = assay: Antifungal activity against fluconazole-resistant Candida albicans DSY751 harboring ERG11 gene mutant and increase expressing of MDR1 gene after 24 hrs by visually and spectrophotometric analysis; conditions: DSY751, 24 h; summary of the method: as §1
Nakaseomyces glabratus [15] = assay: Antifungal activity against fluconazole-resistant Candida glabrata DSY530 increase expressing of CgCDR1 gene after 24 hrs by visually and spectrophotometric analysis; conditions: DSY530, 24 h; summary of the method: as §1
Candida tropicalis [16] = assay: Antifungal activity against Candida tropicalis ATCC 200956 after 24 hrs by visually and spectrophotometric analysis; conditions: ATCC 200956, 24 h; summary of the method: as §2
Clavispora lusitaniae [17] = assay: Antifungal activity against Candida lusitaniae ATCC 200952 after 24 hrs by visually and spectrophotometric analysis; summary of the method: as §2
Candida tropicalis [18] = assay: Antifungal activity against wild type Candida tropicalis after 24 hrs by visually and spectrophotometric analysis
Clavispora lusitaniae [19] = assay: Antifungal activity against Candida lusitaniae ATCC 24348 after 24 hrs by visually and spectrophotometric analysis; conditions: ATCC 24348, 24 h; summary of the method: as §2
Nakaseomyces glabratus [20] = assay: Antifungal activity against fluconazole-resistant Candida glabrata DSY754 increase expressing of CgCDR1 gene after 24 hrs by visually and spectrophotometric analysis; conditions: DSY754, 24 h; summary of the method: as §1
Kluyveromyces marxianus = assay: Antifungal activity against wild type Candida kefyr after 24 hrs by visually and spectrophotometric analysis
Candida albicans [21] = assay: Antifungal activity against fluconazole-resistant Candida albicans DSY292 harboring ERG11 gene mutant and increase expressing of MDR1 gene after 24 hrs by visually and spectrophotometric analysis; conditions: DSY292, 24 h; summary of the method: as §1
Nakaseomyces glabratus [22] = assay: Antifungal activity against wild type Candida glabrata after 24 hrs by visually and spectrophotometric analysis
Clavispora lusitaniae [23] = assay: Antifungal activity against Candida lusitaniae ATCC 60247 after 24 hrs by visually and spectrophotometric analysis; conditions: ATCC 60247, 24 h; summary of the method: as §2
Clavispora lusitaniae [24] = assay: Antifungal activity against Candida lusitaniae ATCC 200951 after 24 hrs by visually and spectrophotometric analysis; summary of the method: as §2
Candida albicans [25] = assay: Antifungal activity against fluconazole-resistant Candida albicans DSY296 harboring ERG11 gene mutant and increase expressing of CDR1 and CDR2 genes after 24 hrs by visually and spectrophotometric analysis; conditions: DSY296, 24 h; summary of the method: as §1

SMILES | MIC90 (Nakaseomyces glabratus [1]) | MIC90 [2] | MIC90 (Candida albicans [3]) | MIC90 (Candida albicans [4]) | MIC90 (Candida albicans [5]) | MIC90 (Candida parapsilosis) | MIC90 (Candida albicans [6]) | MIC90 (Candida albicans [7]) | MIC90 (Clavispora lusitaniae [8]) | MIC90 (Pichia kudriavzevii) | MIC90 (Candida albicans [9]) | MIC90 (Nakaseomyces glabratus [10]) | MIC90 (Nakaseomyces glabratus [11]) | MIC90 (Candida albicans [12]) | MIC90 (Clavispora lusitaniae [13]) | MIC90 (Candida albicans [14]) | MIC90 (Nakaseomyces glabratus [15]) | MIC90 (Nakaseomyces glabratus [20]) | MIC90 (Candida albicans [21]) | MIC90 (Candida albicans [25]) | further results
C/C=C/CNC(=N)NCCCCCCCCN1CCCCCOc2ccccc2CNC(=N)NC1=O.O=C(O)C(F)(F)F | 16 µg/mL | 2 µg/mL | 2 µg/mL | 2 µg/mL | 2 µg/mL | 2 µg/mL | 2 µg/mL | 4 µg/mL | 2 µg/mL | 8 µg/mL | 1 µg/mL | 8 µg/mL | 8 µg/mL | 4 µg/mL | 4 µg/mL | 4 µg/mL | 8 µg/mL | 16 µg/mL | 4 µg/mL | 4 µg/mL | MIC90 (Candida tropicalis [16]): 4 µg/mL; MIC90 (Clavispora lusitaniae [17]): 2 µg/mL; MIC90 (Candida tropicalis [18]): 2 µg/mL; MIC90 (Clavispora lusitaniae [19]): 2 µg/mL; MIC90 (Kluyveromyces marxianus): 4 µg/mL; MIC90 (Nakaseomyces glabratus [22]): 8 µg/mL; MIC90 (Clavispora lusitaniae [23]): 4 µg/mL; MIC90 (Clavispora lusitaniae [24]): 2 µg/mL
C=CCNC(=N)NCCCCCCCCN1CCCCCCCCNC(=N)NC1=O.O=C(O)C(F)(F)F | 32 µg/mL | 2 µg/mL | 1 µg/mL | 1 µg/mL | 1 µg/mL | 4 µg/mL | 1 µg/mL | 2 µg/mL | 2 µg/mL | 0.5 µg/mL | 1 µg/mL | 16 µg/mL | 32 µg/mL | 1 µg/mL | 4 µg/mL |  | 16 µg/mL | 32 µg/mL | 2 µg/mL | 2 µg/mL | MIC90 (Candida tropicalis [16]): 1 µg/mL; MIC90 (Clavispora lusitaniae [17]): 2 µg/mL; MIC90 (Candida tropicalis [18]): 0.5 µg/mL; MIC90 (Clavispora lusitaniae [19]): 1 µg/mL; MIC90 (Kluyveromyces marxianus): 4 µg/mL; MIC90 (Nakaseomyces glabratus [22]): 32 µg/mL; MIC90 (Clavispora lusitaniae [23]): 2 µg/mL; MIC90 (Clavispora lusitaniae [24]): 2 µg/mL
C/C=C/CNC(=N)NCCCCCCCCN1CCCCCCCCNC(=N)NC1=O |  |  |  |  |  |  |  |  |  |  |  |  |  |  |  |  |  |  |  |  | MIC50 (Candida parapsilosis): 5 µg/mL (≈ 11.5 µM); MIC50 (Pichia kudriavzevii): 5 µg/mL (≈ 11.5 µM); MIC50 (Candida albicans [12]): 2.5 µg/mL (≈ 5.74 µM); MIC50 (Candida tropicalis [18]): 1.25 µg/mL (≈ 2.87 µM); MIC50 (Nakaseomyces glabratus [22]): 20 µg/mL (≈ 45.9 µM)
C[C@@H](c1ncncc1F)[C@](O)(Cn1cncn1)c1ccc(F)cc1F [VORICONAZOLE] | 2 µg/mL (≈ 5.73 µM) |  | 2 µg/mL (≈ 5.73 µM) | 0.25 µg/mL (≈ 0.716 µM) | 8 µg/mL (≈ 22.9 µM) |  | 4 µg/mL (≈ 11.5 µM) | 8 µg/mL (≈ 22.9 µM) |  |  |  | 4 µg/mL (≈ 11.5 µM) | 0.125 µg/mL (≈ 0.358 µM) |  |  | 0.25 µg/mL (≈ 0.716 µM) | 0.5 µg/mL (≈ 1.43 µM) | 2 µg/mL (≈ 5.73 µM) | 2 µg/mL (≈ 5.73 µM) | 8 µg/mL (≈ 22.9 µM) | 
N=C(NCCCCCCCCN1CCCCCCCCNC(=N)NC1=O)NCC1CC1.O=C(O)C(F)(F)F | 32 µg/mL | 2 µg/mL | 1 µg/mL | 2 µg/mL | 1 µg/mL | 2 µg/mL | 1 µg/mL | 2 µg/mL | 4 µg/mL | 4 µg/mL | 1 µg/mL | 16 µg/mL | 16 µg/mL | 1 µg/mL | 2 µg/mL | 2 µg/mL | 16 µg/mL | 16 µg/mL | 2 µg/mL | 2 µg/mL | MIC90 (Candida tropicalis [16]): 2 µg/mL; MIC90 (Clavispora lusitaniae [17]): 1 µg/mL; MIC90 (Candida tropicalis [18]): 0.5 µg/mL; MIC90 (Clavispora lusitaniae [19]): 2 µg/mL; MIC90 (Kluyveromyces marxianus): 4 µg/mL; MIC90 (Nakaseomyces glabratus [22]): 16 µg/mL; MIC90 (Clavispora lusitaniae [23]): 4 µg/mL; MIC90 (Clavispora lusitaniae [24]): 2 µg/mL
